High-throughput results as filed in PubChem.
A selection: hits, their analogues and other compounds. The true share with any hit is near 1.9%.
M4 antag = human M4 muscarinic receptor antagonists, primary screen, CHO cells, Fluo-8 calcium fluorescence | Muscarinic acetylcholine receptor M4 (Homo sapiens), P08173 | inhibition, % at 3 µM | 360,000 tested, 0.73% active | CHO-hM4 cells, ACh EC80;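 active = inhibition above its plate's cutoff, the mean inhibition of sample wells plus 3 SD, cut at about 27% in these data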;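 also: 0% = acetylcholine EC80 with DMSO and 100% = DMSO without agonist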
M5 antag = human M5 muscarinic receptor antagonists, primary screen, CHO cells, Fluo-8 calcium fluorescence | CHO-hM5 cells, ACh EC80 | inhibition, % at 3 µM | AID 624040, 2012 | 360,000 tested, 0.59% active;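 active = inhibition above a per-plate cutoff, the mean of that plate's test compounds plus 3 SD, cut at about 27% in these data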;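 also: 0% = acetylcholine EC80 with DMSO and 100% = DMSO without agonist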
Target sequence (P08912 whole entry, looked up): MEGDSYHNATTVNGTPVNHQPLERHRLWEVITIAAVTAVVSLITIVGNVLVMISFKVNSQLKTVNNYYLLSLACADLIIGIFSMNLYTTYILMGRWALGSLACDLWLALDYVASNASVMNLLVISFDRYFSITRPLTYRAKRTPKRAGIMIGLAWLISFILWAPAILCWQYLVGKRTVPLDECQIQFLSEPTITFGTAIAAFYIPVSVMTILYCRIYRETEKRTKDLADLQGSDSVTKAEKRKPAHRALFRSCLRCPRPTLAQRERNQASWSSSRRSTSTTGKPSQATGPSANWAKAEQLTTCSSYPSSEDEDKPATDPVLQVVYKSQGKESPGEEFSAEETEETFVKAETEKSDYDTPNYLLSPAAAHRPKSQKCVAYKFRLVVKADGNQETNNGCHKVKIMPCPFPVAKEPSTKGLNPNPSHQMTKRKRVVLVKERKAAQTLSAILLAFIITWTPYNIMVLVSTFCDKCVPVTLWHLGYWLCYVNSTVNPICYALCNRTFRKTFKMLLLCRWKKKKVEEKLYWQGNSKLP
M5 ag = human M5 muscarinic receptor agonists, primary screen, CHO-K1 cells, Fluo-8 calcium fluorescence. Muscarinic acetylcholine receptor M5 (Homo sapiens), P08912. CHO-K1 hM5 cells; 0% DMSO wells, 100% maximal acetylcholine response. activation, % at 3 µM. 360,000 tested, 0.19% active. AID 624037, 2012;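 active = activation above the run's mean over test compounds plus 3 SD, cut at about 23% in these data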;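 also: signal is peak over basal fluorescence ratio across the kinetic read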
CHRM5 PAM = human M5 muscarinic receptor positive allosteric modulators, primary screen, CHO-K1 cells, Fluo-8 calcium fluorescence; activation, % at 3 µM; CHO-K1 hM5, ACh EC20 PAM; 0% = ACh EC20, 100% = ACh EC100; 360,000 tested, 0.3% active; Muscarinic acetylcholine receptor M5 (Homo sapiens), P08912;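 active = activation above the run cutoff, the mean activation of all test compounds plus 3 SD, cut at about 18% in these data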
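System: CHO-K1 hM5 cells. Reagent: acetylcholine, EC20 level. Compound dosing: single dose, 3 µM nominal final test concentration. Timing: Post-acetylcholine fluorescence recording 140 s. Detection: Fluo-8 calcium fluorescence. Read-out: % activation, ACh-normalized. Benchmarks: ACh EC20 and EC100 wells. Repeats: singlicate, one well per test compound.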
M4 ag = human M4 muscarinic receptor agonists, primary screen, CHO-K1 cells, Fluo-8 calcium fluorescence; 360,000 tested, 0.14% active; AID 624127, 2012; CHO-K1 hM4/Gqi5; vehicle 0%, full acetylcholine response 100%; activation, % at 3 µM; Muscarinic acetylcholine receptor M4 (Homo sapiens), P08173;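 active = activation above the run mean over all test wells plus 3 SD, cut at about 32% in these data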;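 also: peak over basal fluorescence ratio per well then scaled between controls; 0% = DMSO wells and 100% = acetylcholine at EC100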
CHRM4 PAM = human M4 muscarinic receptor positive allosteric modulators, primary screen, CHO-K1 cells, Fluo-8 calcium fluorescence; Muscarinic acetylcholine receptor M4 (Homo sapiens), P08173; CHO-K1 hM4/Gqi5, ACh EC20; 0% = ACh EC20, 100% = maximal ACh; activation, % at 3 µM; 360,000 tested, 0.4% active; AID 624126, 2012;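 active = activation above its plate's cutoff, the mean activation of sample wells plus 3 SD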
* = called active by the depositor; . = not tested or not shown; ! = repeats disagree.

SMILES	M4 antag	M5 antag	M5 ag	CHRM5 PAM	M4 ag	CHRM4 PAM
CN(C)CCN=Cc1c(O)n(-c2cccc3ccccc23)c(=O)[nH]c1=O	-2	10	-2	-5	-1	-2
O=C1NC(=O)N(c2ccccc2F)C(=O)/C1=C/c1ccc(Sc2nc3ccccc3[nH]2)o1	21	5	16	-9	41*	-28
Clc1ccc(OCC#CCN2CCCCCC2)cc1	33*	35*	-15	-30	0	-23
C=CCNC(=S)Nc1ccc(OC(=O)Nc2ccc(Cl)c(Cl)c2)cc1	22	28*	0	-9	9	-9
CN1CCC(n2nccc2N)CC1	1	4	-1	2	0	-1
CCOC(=O)c1c(NS(=O)(=O)c2ccccc2)n(CCCOC)c2nc3ccccc3nc12	0	22	7	13	3	23*
CNc1cc(Cl)c2nonc2c1[N+](=O)[O-]	34*	15	-5	-7	-2	-6
CC1(C(O)(C#CCN2CCCCC2)c2ccccc2)CCCC1 (stereo unspecified)	99*	99*	-16	-34	2	-26
CC(C)CN(CC(C)C)C(=O)C1C2c3ccccc3C(c3ccccc32)C1C(=O)O (stereo unspecified)	-2	5	1	-3	1	5
CCc1ccccc1NC(=O)CNCc1ccccc1	-9	7	-3	-8	3	15
COC(=O)C1=CO[C@@H](C)[C@@H]2CN(CCc3c[nH]c4ccccc34)CC[C@H]12	25	49*	-5	-24	1	-14
CCCC[N+]1(C)[C@@H]2CC(OC(=O)[C@H](CO)c3ccccc3)C[C@H]1[C@@H]1O[C@@H]12 (stereo partly specified)	92*	72*	-2	-18	0	-19
CCOC(=O)[C@]12Cc3cc(C)ccc3[C@H]1N(C1CCCCC1)C(=O)c1ccccc12	20	6	27*	9	3	-3
O=C1NC(=O)N(c2ccccc2)C(=O)/C1=C/c1ccc(Sc2ccccc2)o1	-1	-1	2	6	3	6
O=c1[nH]c(=O)n(C2CCCCC2)c(O)c1/C=C/C=Nc1ccccc1	9	14	28*	-8	16	-23
C[C@]12CCC3C(C(=O)C[C@H]4C[C@@H](O)CC[C@]34C)C1CCC2=O (stereo partly specified)	-5	-4	0	5	2	6
COc1ccc(-c2cc(-c3ccccc3)[n+](C)c(-c3ccccc3)c2)cc1	10	23	-10	-10	1	-8
CC(Cc1ccccc1Sc1ccc(O)cc1)N(C)C (stereo unspecified)	42*	91*	-5	-21	4	-20
COc1ccc(OCC#CCN2CCC(C)CC2)cc1	8	13	-10	-7	0	-10
NC(Cc1ccc(Cl)cc1)c1csc(Nc2ncccn2)n1 (stereo unspecified)	96*	0	4	0	2	-14
COc1ccc(Br)cc1CN1CCN(CCO)CC1	5	-2	-4	5	1	8
O=C(O)C(Cl)(Cl)Cl	2	0	1	-3	2	-3
Nc1ccc(CC(N)c2csc(Nc3ncccn3)n2)cc1 (stereo unspecified)	-7	3	-1	-8	0	10
O=C(c1cccs1)C1CN2CCC1CC2 (stereo unspecified)	-1	13	-7	-13	0	-16
C[n+]1c(-c2ccccc2)cc(CCCCc2cc(-c3ccccc3)[n+](C)c(-c3ccccc3)c2)cc1-c1ccccc1	47*	20	-16	-23	1	-21
SMILES	M4 antag	M5 antag	M5 ag	CHRM5 PAM	M4 ag	CHRM4 PAM
CCCn1ncc(CN2CCCC(C(=O)c3cccc(OC)c3)C2)c1C (stereo unspecified)	55*	16	-11	-19	1	-23
COC(=O)C1=C(c2ccc(S(C)(=O)=O)cc2)C[C@@H]2CC[C@H]1N2C(=O)NCc1ccc(F)cc1	-2	18	0	-2	0	4
CN1C[C@H](CO)C=C2c3cccc4[nH]cc(c34)C[C@H]21	-12	4	1	3	2	7
Nc1cccc(SC2CC(=O)N(c3ccc(Cl)cc3C(=O)c3ccccc3)C2=O)c1 (stereo unspecified)	-9	27*	-2	-6	2	0
COc1ccc(-n2c(/C=C3/C(=O)Nc4ccccc43)nc3ccccc3c2=O)cc1	97*	1	5	-1	3	4
C[C@]12CC[C@H](O)CC1C(=O)CC1C2CC[C@@]2(C)C1CC[C@@H]2O (stereo partly specified)	-12	-3	-5	-3	2	4
O=P(Oc1ccccc1)(N1CCOCC1)N1CCOCC1	-11	10	3	-4	1	15*
Cc1ccc2nc(-c3ccc(CN4CCC(n5c(=O)[nH]c6ccccc65)CC4)cc3)c(-c3ccccc3)nc2c1	11	11	27*	-16	12	-5
CN1C2CCC1CC(OC(c1ccccc1)c1ccccc1N)C2 (stereo unspecified)	100*	99*	-1	-19	0	-19
O=C1OC(c2ccc(Cl)cc2)=N/C1=C\N1CC2CC(C1)c1cccc(=O)n1C2 (stereo unspecified)	-5	-9	-5	22*	1	15
CN1CCC(OC(=O)C2c3ccccc3Oc3ccccc32)CC1	99*	99*	-12	-42	3	-20
COc1cccc(C(c2nnnn2Cc2ccccc2)N2CCC3(CC2)C(=O)NCN3c2ccccc2)c1OC (stereo unspecified)	16	19	5	-15	20	-9
Clc1ccc(C[n+]2c(-c3ccccc3)cc(-c3ccccc3)cc2-c2ccccc2)cc1	31*	23	-9	-19	6	-10
Cc1onc(-c2ccccc2)c1C(=O)N1CCC2(CC1)OCCO2	5	-5	-1	2	1	-7
CN1CCCC1C(O)(c1ccccc1)c1ccccc1 (stereo unspecified)	1	7	-6	-20	1	-3
S=C1NCCN1	30*	-1	0	-5	1	-11
